Assay results: ChEMBL document CHEMBL4020837, “Identification of Eukaryotic Translation Elongation Factor 1-α 1 Gamendazole-Binding Site for Binding of 3-Hydroxy-4(1 H)-quinolinones as Novel Ligands with Anticancer Activity” (J Med Chem, 2018)
Active and inactive are the calls of the source. The calls are words filed in the database; no cut-off is given here.

What was measured:
K562 [1] = test: Antiproliferative activity against taxol resistant human K562 cells by MTT assay; assay type: functional, cell-based
A549 [2] = test: Antiproliferative activity against human A549 cells by MTT assay; assay type: functional, cell-based
[3] = Antiproliferative activity against human CEM-DNR-bulk cells by MTT assay; assay type: functional, cell-based
CCRF-CEM [4] = test: Antiproliferative activity against human CCRF-CEM cells by MTT assay; assay type: functional, cell-based
BJ [5] = test: Antiproliferative activity against human BJ cells by MTT assay; assay type: cell-based
U2OS [6] = test: Antiproliferative activity against human U2OS cells by MTT assay; assay type: functional, cell-based
K562 [7] = test: Antiproliferative activity against human K562 cells by MTT assay; assay type: functional, cell-based
[8] = target: T1, Elongation factor 1-alpha 1 (Homo sapiens) (UniProt P68104); test: Binding affinity to recombinant human eEF1A1 expressed in HEK293 cells by ITC
T1 sequence (whole entry): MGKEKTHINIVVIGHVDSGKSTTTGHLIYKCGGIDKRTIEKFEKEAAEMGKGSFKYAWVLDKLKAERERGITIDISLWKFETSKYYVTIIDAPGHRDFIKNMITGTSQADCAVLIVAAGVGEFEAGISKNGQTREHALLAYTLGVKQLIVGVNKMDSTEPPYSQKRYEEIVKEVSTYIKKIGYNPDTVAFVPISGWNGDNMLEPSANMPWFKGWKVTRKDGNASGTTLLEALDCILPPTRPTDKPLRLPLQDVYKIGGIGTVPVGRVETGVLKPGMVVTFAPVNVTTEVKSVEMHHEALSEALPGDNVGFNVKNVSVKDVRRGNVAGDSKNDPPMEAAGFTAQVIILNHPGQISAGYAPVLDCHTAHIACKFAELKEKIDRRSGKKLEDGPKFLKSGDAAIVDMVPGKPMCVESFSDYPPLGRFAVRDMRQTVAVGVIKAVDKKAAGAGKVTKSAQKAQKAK
Method in brief: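 Isothermal titration calorimetry recorded the heat changes on titrating ligand into eEF1A1. Binding enthalpy and association constant (Ka) were derived from the titration profiles.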

BJ [9] = test: Antiproliferative activity against human BJ cells after 72 hrs by MTT assay; assay type: cell-based
A549 [10] = test: Antiproliferative activity against human A549 cells after 72 hrs by MTT assay; assay type: functional, cell-based; conditions: A549, 72 h
U2OS [11] = test: Antiproliferative activity against human U2OS cells after 72 hrs by MTT assay; assay type: functional, cell-based
CCRF-CEM [12] = test: Antiproliferative activity against human CCRF-CEM cells after 72 hrs by MTT assay; assay type: functional, cell-based
HCT-116 = test: Antiproliferative activity against human HCT116 cells after 72 hrs by MTT assay; assay type: functional, cell-based; conditions: HCT-116, 72 h
K562 [13] = test: Antiproliferative activity against taxol resistant human K562 cells after 72 hrs by MTT assay; assay type: functional, cell-based; conditions: K562, 72 h
[14] = Antiproliferative activity against human CEM-DNR-bulk cells after 72 hrs by MTT assay; assay type: functional, cell-based
K562 [15] = test: Antiproliferative activity against human K562 cells after 72 hrs by MTT assay; assay type: functional, cell-based; conditions: K562, 72 h
[16] = target: T1, Elongation factor 1-alpha 1 (Homo sapiens); test: Binding affinity to eEF1A1 in human CCRF-CEM cells after 30 mins by Western blot method; assay type: cell-based
[17] = target: Actin, cytoplasmic 1 (Homo sapiens) (UniProt P60709); test: Binding affinity to beta-actin in human CCRF-CEM cells after 30 mins by Western blot method; assay type: cell-based
[18] = target: Pyruvate kinase PKM (Homo sapiens) (UniProt P14618); test: Binding affinity to PKM2 in human CCRF-CEM cells after 30 mins by Western blot method; assay type: cell-based
[19] = target: Actin, cytoplasmic 1 (Homo sapiens) (UniProt P60709); test: Binding affinity to beta-actin in human CCRF-CEM cells after 30 mins by HPLC-MS based SDS-PAGE analysis; assay type: cell-based
Method in brief: (§1)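 Biotinylated 3-HQ ligands (one linked via the quinolinone benzene ring, one via the 2-phenyl ring) were immobilized on streptavidin magnetic beads and incubated with total protein lysate from CCRF-CEM cells. Bound proteins were released, resolved by SDS-PAGE, and identified by mass spectrometry.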

[20] = target: T1, Elongation factor 1-alpha 1 (Homo sapiens); test: Binding affinity to eEF1A1 in human CCRF-CEM cells after 30 mins by HPLC-MS based SDS-PAGE analysis; assay type: cell-based; method in brief: as §1
[21] = target: Pyruvate kinase PKM (Homo sapiens) (UniProt P14618); test: Binding affinity to PKM2 in human CCRF-CEM cells after 30 mins by HPLC-MS based SDS-PAGE analysis; assay type: cell-based; method in brief: as §1

Sequence of Pyruvate kinase PKM (Homo sapiens) (P14618 2-531 limits assumed): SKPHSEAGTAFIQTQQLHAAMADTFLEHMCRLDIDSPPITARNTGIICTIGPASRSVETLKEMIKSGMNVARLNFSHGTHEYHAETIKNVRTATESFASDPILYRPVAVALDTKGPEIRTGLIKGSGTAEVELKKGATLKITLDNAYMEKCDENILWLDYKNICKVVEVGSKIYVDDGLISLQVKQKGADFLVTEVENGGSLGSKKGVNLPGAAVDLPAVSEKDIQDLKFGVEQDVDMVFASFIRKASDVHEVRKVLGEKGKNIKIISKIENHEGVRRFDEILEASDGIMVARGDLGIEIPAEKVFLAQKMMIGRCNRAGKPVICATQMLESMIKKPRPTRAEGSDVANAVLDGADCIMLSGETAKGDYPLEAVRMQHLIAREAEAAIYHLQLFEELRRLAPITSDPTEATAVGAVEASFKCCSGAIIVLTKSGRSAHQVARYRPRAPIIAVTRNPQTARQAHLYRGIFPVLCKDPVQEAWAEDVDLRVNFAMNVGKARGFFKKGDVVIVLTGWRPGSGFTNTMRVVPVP

| SMILES | Ka [8] | IC50 (A549 [10]) [µM] | IC50 (U2OS [11]) [µM] | IC50 (CCRF-CEM [12]) [µM] | IC50 (HCT-116) [µM] | IC50 (K562 [13]) [µM] | IC50 (K562 [15]) [µM] | IC50 (BJ [9]) [µM] | IC50 [14] [µM] | other results |
| --- | --- | --- | --- | --- | --- | --- | --- | --- | --- | --- |
| O=c1c(O)c(-c2ccc(N3CCCCC3)c([N+](=O)[O-])c2)[nH]c2ccccc12 | – | – | – | – | – | – | – | – | – | IC50 (K562 [1]): 2.02 µM; IC50 (A549 [2]): 1.62 µM; IC50 [3]: 3 µM; IC50 (CCRF-CEM [4]): 1.55 µM; IC50 (BJ [5]): 9.83 µM; IC50 (U2OS [6]): 7.51 µM; IC50 (K562 [7]): 0.75 µM |
| O=C(O)/C=C/c1nn(Cc2ccc(Cl)cc2Cl)c2cc(C(F)(F)F)ccc12 | 1.27 ×10⁷ /M | – | – | – | – | – | – | – | – | – |
| CCN(CC)c1ccc(-c2[nH]c3ccccc3c(=O)c2O)cc1[N+](=O)[O-] | – | – | – | – | – | – | – | – | – | IC50 (K562 [1]): 2.71 µM; IC50 (A549 [2]): 1.89 µM; IC50 [3]: 6.75 µM; IC50 (CCRF-CEM [4]): 1.72 µM; IC50 (BJ [5]): 9.73 µM; IC50 (U2OS [6]): 8.57 µM; IC50 (K562 [7]): 0.75 µM |
| NC(=O)c1cc(-c2[nH]c3ccccc3c(=O)c2O)ccc1N1CCCCC1 | 2.9 ×10⁶ /M | 9.96 | 26 | 3.34 | 4.46 | 6.41 | 7.1 | 48.9 | 21.4 | – |
| CCNc1ccc(-c2[nH]c3ccccc3c(=O)c2O)cc1[N+](=O)[O-] | – | – | – | – | – | – | – | – | – | IC50 (K562 [1]): 1.96 µM; IC50 (A549 [2]): 0.94 µM; IC50 [3]: 3.01 µM; IC50 (CCRF-CEM [4]): 1.42 µM; IC50 (BJ [5]): 9.39 µM; IC50 (U2OS [6]): 9.98 µM; IC50 (K562 [7]): 0.66 µM |
| O=C(O)c1cc(-c2[nH]c3ccccc3c(=O)c2O)ccc1N1CCOCC1 | 1.03 ×10⁷ /M | 50 | 50 | 49.6 | 50 | 50 | 50 | 50 | 50 | – |
| NC(=O)c1cc(-c2[nH]c3cc(C(=O)NCc4ccccc4)ccc3c(=O)c2O)ccc1N1CCCCC1 | 1.81 ×10⁷ /M | 3.77 | 0.58 | 1.73 | 1.01 | > 50 | 8.3 | > 50 | > 50 | – |
| O=C1N[C@H]2[C@H](CS[C@H]2CCCCC(=O)OCCOCCOCCOCCOCCOCCOCCOCCOCCOCCNc2ccc(-c3[nH]c4ccccc4c(=O)c3O)cc2[N+](=O)[O-])N1 | – | – | – | – | – | – | – | – | – | Activity [16]: inactive; Activity [17]: inactive; Activity [18]: inactive |
| CCCCCNC(=O)c1ccc2c(=O)c(O)c(-c3ccc(N4CCCCC4)c(C(N)=O)c3)[nH]c2c1 | 5.3 ×10⁶ /M | 1.89 | 0.56 | 1.73 | 0.64 | 32.7 | 2.39 | 10.2 | 8.03 | – |
| CCNc1ccc(-c2[nH]c3cc(C(=O)NCCOCCOC(=O)CCCC[C@@H]4SC[C@@H]5NC(=O)N[C@@H]54)ccc3c(=O)c2O)cc1[N+](=O)[O-] | – | – | – | – | – | – | – | – | – | Activity [19]: Active; Activity [20]: Active; Activity [16]: Active; Activity [17]: Active; Activity [21]: Active; Activity [18]: Active |

Now from value to compound, other results behind:

| Ka [8] | IC50 (A549 [10]) [µM] | IC50 (U2OS [11]) [µM] | IC50 (CCRF-CEM [12]) [µM] | IC50 (HCT-116) [µM] | IC50 (K562 [13]) [µM] | IC50 (K562 [15]) [µM] | SMILES | IC50 (BJ [9]) [µM] | IC50 [14] [µM] | other results |
| --- | --- | --- | --- | --- | --- | --- | --- | --- | --- | --- |
| inactive | > 50 | 47 | 26.7 | 44.2 | 27.4 | 48 | O=c1c(O)c(-c2ccccc2)[nH]c2ccccc12 | > 50 | 22.5 | – |
| 2.54 ×10⁶ /M | 50 | 50 | 49.6 | 50 | 50 | 50 | O=C(O)c1cc(-c2[nH]c3ccccc3c(=O)c2O)ccc1N1CCCCC1 | 50 | 50 | – |
| 6.8 ×10⁶ /M | 44.4 | 50 | 16.2 | 30.6 | 50 | 50 | NC(=O)c1cc(-c2[nH]c3ccccc3c(=O)c2O)ccc1N1CCOCC1 | 50 | 50 | – |
